Measured values from ChEMBL document CHEMBL1130204, “3 alpha-Hydroxy-3 beta-(phenylethynyl)-5 beta-pregnan-20-ones: synthesis and pharmacological activity of neuroactive steroids with high affinity for GABAA receptors” (J Med Chem, 1997).

Experiments:
Rattus norvegicus = species: Rattus norvegicus; test: The maximum inhibitory potency was calculated by fitting [35S]TBPS inhibition data to a sigmoid function (rat brain cortical P2 membranes); format: functional
Method in brief: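 Rat cortical P2 membranes washed in 200 mM NaCl/50 mM Na-K phosphate pH 7.4, incubated 90 min at room temperature with 2 nM [35S]TBPS, 5 µM GABA and test drug in DMSO (final 0.5%). Nonspecific binding defined with 2 µM unlabeled TBPS. Filtration, scintillation counting. Fits to one- or two-component, full or partial inhibition models chosen by F-test; IC50 and Imax as mean ± SEM of individual experiments.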

[1] = target: GABA-A receptor; anion channel; test: In vitro inhibition of [35S]TBPS binding to gamma-aminobutyric-acid A receptor in rat brain cortical membranes in the presence of 5 uM GABA.; format: cell membranes, Membrane
Method in brief: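 Rat cortical P2 membranes, washed in 200 mM NaCl/50 mM Na-K phosphate pH 7.4, incubated 90 min at room temperature with 2 nM [35S]TBPS, 5 µM GABA and test drug in DMSO (final 0.5%). Nonspecific binding taken with 2 µM unlabeled TBPS. Filtration, then scintillation counting. Partial vs full and one- vs two-component models chosen by F-test.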

Mus musculus = test: Percent of animals (n=8) not exhibiting PTZ-induced ( Pentylentetrazol protection) seizures 10 min following a 10 mg/kg ip dose of steroid.; format: functional; conditions: route intraperitoneal
Method in brief: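 Male NSA mice (15-20 g), n = 8. […] Mice watched 30 min for clonic seizure (forelimb clonus ≥3 s). Read-out is the percent of mice protected.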

[2] = target: T1, GABA-A receptor; alpha-1/beta-2/gamma-2 (Homo sapiens, UniProt P14867+P18507+P47870); test: Steroid potentiation of 5% GABA responses in Xenopus oocytes expressing human alpha-1-beta-2-gamma-2L subunits of GABA-A receptor; format: functional, cell-based, Oocyte
T1 sequence (P14867 whole entry): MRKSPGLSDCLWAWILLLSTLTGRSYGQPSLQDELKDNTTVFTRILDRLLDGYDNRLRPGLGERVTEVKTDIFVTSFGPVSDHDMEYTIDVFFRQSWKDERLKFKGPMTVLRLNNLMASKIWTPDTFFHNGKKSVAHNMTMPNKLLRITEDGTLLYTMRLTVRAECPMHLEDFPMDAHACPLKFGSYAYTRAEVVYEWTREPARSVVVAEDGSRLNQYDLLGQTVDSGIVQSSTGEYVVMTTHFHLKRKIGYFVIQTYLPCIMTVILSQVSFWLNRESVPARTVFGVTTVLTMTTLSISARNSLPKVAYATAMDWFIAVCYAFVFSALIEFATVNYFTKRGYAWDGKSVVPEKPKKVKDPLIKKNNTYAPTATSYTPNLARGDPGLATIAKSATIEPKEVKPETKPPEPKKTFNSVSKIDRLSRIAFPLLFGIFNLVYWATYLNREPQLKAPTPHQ
T1 sequence (P47870 whole entry): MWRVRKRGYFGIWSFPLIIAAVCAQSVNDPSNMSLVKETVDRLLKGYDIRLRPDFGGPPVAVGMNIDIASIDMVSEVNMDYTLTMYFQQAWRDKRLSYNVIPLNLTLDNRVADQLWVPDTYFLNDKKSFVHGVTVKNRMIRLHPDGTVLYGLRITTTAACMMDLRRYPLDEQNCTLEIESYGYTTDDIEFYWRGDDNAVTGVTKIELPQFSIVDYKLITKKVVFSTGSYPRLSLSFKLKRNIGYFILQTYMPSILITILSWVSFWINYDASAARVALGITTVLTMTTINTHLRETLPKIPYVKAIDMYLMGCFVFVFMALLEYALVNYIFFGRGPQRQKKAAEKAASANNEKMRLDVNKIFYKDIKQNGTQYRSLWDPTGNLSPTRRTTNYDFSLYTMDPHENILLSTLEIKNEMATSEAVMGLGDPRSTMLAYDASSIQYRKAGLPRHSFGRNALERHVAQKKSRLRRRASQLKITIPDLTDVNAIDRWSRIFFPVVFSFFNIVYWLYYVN
T1 sequence (P18507 whole entry): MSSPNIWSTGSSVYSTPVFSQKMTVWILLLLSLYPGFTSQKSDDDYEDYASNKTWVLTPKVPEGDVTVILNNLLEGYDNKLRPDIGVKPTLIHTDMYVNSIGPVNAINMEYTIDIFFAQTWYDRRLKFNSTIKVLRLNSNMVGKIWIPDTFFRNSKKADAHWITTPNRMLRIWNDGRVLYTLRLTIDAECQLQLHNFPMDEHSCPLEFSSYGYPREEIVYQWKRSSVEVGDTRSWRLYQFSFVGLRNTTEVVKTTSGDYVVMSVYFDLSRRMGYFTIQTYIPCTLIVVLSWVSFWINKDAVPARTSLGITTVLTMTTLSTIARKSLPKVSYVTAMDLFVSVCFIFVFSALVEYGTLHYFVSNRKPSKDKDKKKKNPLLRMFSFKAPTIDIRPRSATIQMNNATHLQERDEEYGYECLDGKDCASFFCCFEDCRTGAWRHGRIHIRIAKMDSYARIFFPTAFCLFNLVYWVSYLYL
Method in brief: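 Xenopus oocytes injected with α1, β2, γ2L cRNAs (~1 ng each). Two-electrode voltage clamp at -70 mV in frog Ringer's, pH 7.4. GABA set to give about 5% of the maximal (1 mM GABA) current. Steroid stocks in DMSO diluted into Ringer's, DMSO 0.3%. Modulation is potentiation plus any direct steroid current, fitted to a four-parameter logistic. Mean ± SEM.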

[3] = target: GABA-A receptor; alpha-1/beta-2/gamma-2 (Homo sapiens) (UniProt P14867+P47870+P18507); test: Efficacy as fractional response (FR) relative to GABA maximum current elicited in the Xenopus oocytes; format: functional, cell-based; conditions: Oocyte
Method in brief: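 Xenopus oocytes expressing α1β2γ2L GABAA receptors (~1 ng each cRNA), two-electrode voltage clamp at -70 mV in frog Ringer's pH 7.4. GABA set to give ~5% of maximal current (1 mM GABA). Steroid co-applied with 0.3% DMSO. Response taken as potentiation plus any direct current, expressed as a fraction of GABA maximum, fit to a four-parameter logistic.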

[4] = Slope value was determined

Compound: CC(=O)[C@H]1CC[C@H]2[C@@H]3CC[C@@H]4C[C@@](O)(CCCc5ccccc5)CC[C@]4(C)[C@H]3CC[C@]12C
- Imax (Rattus norvegicus): 91%
- IC50 [1]: 190 nM
- PTZ protection (Mus musculus): 13%

Compound: CCN(CC)C(=O)c1ccc(C#C[C@@]2(O)CC[C@@]3(C)[C@H](CC[C@@H]4[C@@H]3CC[C@]3(C)[C@@H](C(C)=O)CC[C@@H]43)C2)cc1
- Imax (Rattus norvegicus): 91%
- IC50 [1]: 93 nM
- PTZ protection (Mus musculus): 13%

Compound: CC(=O)[C@H]1CC[C@H]2[C@@H]3CC[C@@H]4C[C@@](O)(C#Cc5ccc(-c6ccccc6)cc5)CC[C@]4(C)[C@H]3CC[C@]12C
- Imax (Rattus norvegicus): 90%
- IC50 [1]: 54 nM
- PTZ protection (Mus musculus): 0%

Compound: COc1ccc(C#C[C@@]2(O)CC[C@@]3(C)[C@H](CC[C@@H]4[C@@H]3CC[C@]3(C)[C@@H](C(C)=O)CC[C@@H]43)C2)cc1
- Imax (Rattus norvegicus): 84%
- IC50 [1]: 42 nM
- PTZ protection (Mus musculus): 25%

Compound: CC(=O)[C@H]1CC[C@H]2[C@@H]3CC[C@@H]4C[C@@](O)(C#Cc5ccc(C)cc5)CC[C@]4(C)[C@H]3CC[C@]12C
- Imax (Rattus norvegicus): 84%
- IC50 [1]: 83 nM
- PTZ protection (Mus musculus): 50%

Compound: CC(=O)[C@H]1CC[C@H]2[C@@H]3CC[C@@H]4C[C@@](O)(C#Cc5ccc(C(N)=O)cc5)CC[C@]4(C)[C@H]3CC[C@]12C
- Imax (Rattus norvegicus): 96%
- IC50 [1]: 1800 nM
- PTZ protection (Mus musculus): 13%

Compound: CC(=O)[C@H]1CC[C@H]2[C@@H]3CC[C@@H]4C[C@@](O)(C#Cc5ccccc5)CC[C@]4(C)[C@H]3CC[C@]12C
- Imax (Rattus norvegicus): 100%
- IC50 [1]: 100 nM
- PTZ protection (Mus musculus): 25%

Compound: CC(=O)[C@H]1CC[C@H]2[C@@H]3CC[C@@H]4C[C@@](O)(C#Cc5ccc6c(c5)OCO6)CC[C@]4(C)[C@H]3CC[C@]12C
- Imax (Rattus norvegicus): 93%
- IC50 [1]: 68 nM
- PTZ protection (Mus musculus): 13%

Compound: CC(=O)[C@H]1CC[C@H]2[C@@H]3CC[C@@H]4C[C@@](O)(C#Cc5ccc(O)cc5)CC[C@]4(C)[C@H]3CC[C@]12C
- Imax (Rattus norvegicus): 100%
- IC50 [1]: 2300 nM
- EC50 [2]: > 1000 nM
- PTZ protection (Mus musculus): 0%

Compound: COc1ccc(C#C[C@@]2(O)CC[C@@]3(C)[C@H](CC[C@@H]4[C@@H]3CC[C@]3(C)[C@@H](C(C)=O)CC[C@@H]43)C2)cc1OC
- Imax (Rattus norvegicus): 102%
- IC50 [1]: 290 nM
- PTZ protection (Mus musculus): 13%

Compound: CC(=O)[C@H]1CC[C@H]2[C@@H]3CC[C@@H]4C[C@@](O)(C#Cc5ccc(Cl)cc5)CC[C@]4(C)[C@H]3CC[C@]12C
- Imax (Rattus norvegicus): 88%
- IC50 [1]: 70 nM
- PTZ protection (Mus musculus): 0%

Compound: CC(=O)[C@H]1CC[C@H]2[C@@H]3CC[C@@H]4C[C@@](O)(Cc5ccccc5)CC[C@]4(C)[C@H]3CC[C@]12C
- Imax (Rattus norvegicus): 101%
- IC50 [1]: 110 nM
- PTZ protection (Mus musculus): 38%

Compound: CC(=O)[C@H]1CC[C@H]2[C@@H]3CC[C@@H]4C[C@@](O)(CCc5ccccc5)CC[C@]4(C)[C@H]3CC[C@]12C
- Imax (Rattus norvegicus): 102%
- IC50 [1]: 150 nM
- PTZ protection (Mus musculus): 0%

Compound: CC(=O)[C@H]1CC[C@H]2[C@@H]3CC[C@@H]4C[C@@](O)(C#Cc5cccc(O)c5)CC[C@]4(C)[C@H]3CC[C@]12C
- Imax (Rattus norvegicus): 100%
- IC50 [1]: 420 nM
- PTZ protection (Mus musculus): 0%

Compound: CC(=O)[C@H]1CC[C@H]2[C@@H]3CC[C@@H]4C[C@@](O)(C#Cc5ccc([N+](=O)[O-])cc5)CC[C@]4(C)[C@H]3CC[C@]12C
- Imax (Rattus norvegicus): 98%
- IC50 [1]: 42 nM
- PTZ protection (Mus musculus): 13%

Compound: CC(=O)[C@H]1CC[C@H]2[C@@H]3CC[C@@H]4C[C@@](O)(C#Cc5ccc(C(=O)c6ccccc6)cc5)CC[C@]4(C)[C@H]3CC[C@]12C
- Imax (Rattus norvegicus): 96%
- IC50 [1]: 55 nM
- PTZ protection (Mus musculus): 38%

Compound: COc1ccccc1C#C[C@@]1(O)CC[C@@]2(C)[C@H](CC[C@@H]3[C@@H]2CC[C@]2(C)[C@@H](C(C)=O)CC[C@@H]32)C1
- Imax (Rattus norvegicus): 89%
- IC50 [1]: 170 nM
- PTZ protection (Mus musculus): 0%

Compound: C#C[C@@]1(O)CC[C@@]2(C)[C@H](CC[C@@H]3[C@@H]2CC[C@]2(C)[C@@H](C(C)=O)CC[C@@H]32)C1
- IC50 [1]: 39 nM

Compound: CC(=O)[C@H]1CC[C@H]2[C@@H]3CC[C@@H]4C[C@](C)(O)CC[C@]4(C)[C@H]3CC[C@]12C
- IC50 [1]: 37 nM

Compound: CCOC(=O)c1ccc(C#C[C@@]2(O)CC[C@H]3[C@H](CC[C@@H]4[C@@H]3CC[C@]3(C)[C@@H](C(C)=O)CC[C@@H]43)C2)cc1
- Imax (Rattus norvegicus): 94%
- IC50 [1]: 26 nM
- PTZ protection (Mus musculus): 13%

Compound: CC(=O)[C@H]1CC[C@H]2[C@@H]3CC[C@@H]4C[C@@](O)(C#Cc5ccc(C(F)(F)F)cc5)CC[C@]4(C)[C@H]3CC[C@]12C
- Imax (Rattus norvegicus): 88%
- IC50 [1]: 56 nM
- PTZ protection (Mus musculus): 0%

Compound: CC(=O)[C@H]1CC[C@H]2[C@@H]3CC[C@@H]4C[C@@](O)(c5ccccc5)CC[C@]4(C)[C@H]3CC[C@]12C
- Imax (Rattus norvegicus): 89%
- IC50 [1]: 380 nM
- PTZ protection (Mus musculus): 25%

Compound: CC(=O)[C@H]1CC[C@H]2[C@@H]3CC[C@@H]4C[C@@](O)(C#Cc5ccc(N(C)C)cc5)CC[C@]4(C)[C@H]3CC[C@]12C
- Efficacy [3]: 0.76
- Imax (Rattus norvegicus): 78%
- IC50 [1]: 40 nM
- EC50 [2]: 18 nM
- Slope [4]: 1.1
- PTZ protection (Mus musculus): 50%

Compound: CCOC(=O)c1ccc(C#C[C@@]2(O)CC[C@@]3(C)[C@H](CC[C@@H]4[C@@H]3CC[C@]3(C)[C@@H](C(C)=O)CC[C@@H]43)C2)cc1
- Imax (Rattus norvegicus): 97%
- IC50 [1]: 12 nM
- PTZ protection (Mus musculus): 19%

Compound: CC(=O)[C@H]1CC[C@H]2[C@@H]3CC[C@@H]4C[C@@](O)(C#Cc5ccc(C#N)cc5)CC[C@]4(C)[C@H]3CC[C@]12C
- Imax (Rattus norvegicus): 85%
- IC50 [1]: 60 nM
- PTZ protection (Mus musculus): 44%
